The values below come from ChEMBL document CHEMBL1135145, “Synthesis and bioactivities of novel 4,5,6,7-tetrahydrothieno[2,3-c]pyridines as inhibitors of tumor necrosis factor-alpha (TNF-alpha) production” (Bioorg Med Chem Lett, 2002).

In one experiment the test system is Rattus norvegicus. As to the kind of experiment: Compound was evaluated in vivo for the inhibition of LPS-stimulated serum TNF-alpha production in rat after oral administration at a dose 100 mg/kg. The class given is functional. The method in brief:
(§1)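 Male SD rats, 6 weeks old, given compound orally as a suspension in 0.5% CMC. LPS (E. coli B055:B5, 0.1 mg/kg) injected iv 1 h after dosing. Animals killed and bled 90 min later. Serum TNF-α measured by ELISA. ED50 derived from TNF-α yield relative to LPS controls without compound.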
The term inhibition in vivo denotes how much of the control response was suppressed. A high value points to a response far below the control. Turning to `CC(=O)CCCCn1c(=O)c2c(ncn2C)n(C)c1=O` [PENTOXIFYLLINE], at 100 mg/kg the inhibition in vivo was 74.4%.

For a further experiment, the species on record is Rattus norvegicus. The experiment is described as follows: In vitro inhibition of lipopolysaccharide stimulated tumor necrosis factor-alpha production in rat whole blood. The class given is functional. The method in brief:
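Rat whole blood diluted to 50% in RPMI-1640 containing streptomycin and penicillin. Compound in DMSO, or DMSO vehicle, preincubated for 30 min at 37 °C in 5% CO2. Stimulated with 10 µg/mL LPS (E. coli B055:B5) and incubated 4 h under the same conditions. IC50 taken for inhibition of TNF-α production.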
One may read the IC50 as the concentration at which inhibition is half-maximal. Molecule `CC(=O)N1CCc2c(sc(N(CC(C)C)CC(C)C)c2C(=O)c2ccccc2Cl)C1` gave an IC50 of 30 µM. The same measure, in the same setting: the result for `COc1ccc(C(=O)c2c(NC(C)=O)sc3c2CCN(C(C)=O)C3)cc1` reads 26 µM. In turn, `CC(=O)N1CCc2c(sc(NC(=O)C(C)C)c2C(=O)c2ccc(Cl)cc2)C1` came in with an IC50 of over 100 µM. `CC(=O)N1CCc2c(sc(NC(=O)C3CC3)c2C(=O)c2cccc(Cl)c2)C1` had an IC50 of 20 µM. This lies in the double-digit micromolar range. On the same count and under the same terms, the value for `CC(C)C(=O)Nc1sc2c(c1C(=O)c1ccccc1Cl)CCN(C(=O)C1CC1)C2` was 2.6 µM. The same measure, in the same setting: the value for `CC(=O)N1CCc2c(sc(NC(=O)C(C)C)c2C(=O)c2ccccc2Cl)C1` was 2.6 µM.

`CCOC(=O)c1c(NC(=O)c2cccnc2)sc2c1CCN(C(C)=O)C2` returned an IC50 of 22 µM. Turning to `CC(=O)N1CCc2c(sc(NC(=O)C(C)(C)C)c2C(=O)c2ccccc2Cl)C1`, the IC50 turned out to be 3.4 µM. As to `CC(=O)N1CCc2c(sc(NC(=O)C(C)C)c2C(=O)c2ccccc2)C1`, the IC50 came to 3 µM. The IC50 values of the last two molecules are within 1.5-fold of each other. Same read-out and setting: the value for `CCN(CC)C(=O)N(C)c1sc2c(c1C(=O)c1ccccc1Cl)CCN(C(C)=O)C2` was 10 µM; that for `CC(=O)N1CCc2c(sc(NC(=O)C(C)(C)C)c2Cc2ccccc2Cl)C1` was 29 µM; that for `COc1ccc(C(=O)c2c(NC(C)=O)sc3c2CCN(C(C)=O)C3)cc1OC` was 46 µM. Regarding `Nc1sc2c(c1C(=O)c1ccccc1Cl)CCNC2`, the IC50 was over 100 µM. On to `CCOC(=O)c1c(NC(=O)C2CC2)sc2c1CCN(C(C)=O)C2`, for which the IC50 stood at 10 µM. Turning to `CC(=O)N1CCc2c(sc(N)c2C(=O)c2ccccc2Cl)C1`, the half-inhibitory concentration (IC50) stood at 72 µM. Still for that read-out and setting: the value for `CC(C)C(=O)Nc1sc2c(c1C(=O)c1ccccc1Cl)CCN(Cc1ccccc1)C2` was 5 µM; that for `CCc1c(NC(=O)C(C)C)sc2c1CCN(C(C)=O)C2` was 23 µM. `CC(=O)N1CCc2c(sc(NC(=O)c3cccnc3)c2C(=O)c2ccccc2Cl)C1` returned a concentration for half-maximal inhibition (IC50) of 12 µM. On the same count and under the same terms, the result for `CC(=O)N1CCc2c(sc(NC(=O)C3CCCCC3)c2C(=O)c2ccccc2Cl)C1` reads 39 µM. The same measure, in the same setting: the value for `CC(C)C(=O)Nc1sc2c(c1C(=O)c1ccccc1Cl)CCN(C)C2` was 2 µM; that for `CC(=O)N1CCc2c(sc(NC(=O)C3CC3)c2C(=O)c2ccccc2Cl)C1` was 3 µM. On the same count and under the same terms, the value for `CC(=O)N1CCc2c(sc(NC(=O)c3ccccc3)c2C(=O)c2ccccc2)C1` was 48 µM.

`CC(=O)N1CCc2c(sc(NC(=O)C(C)Br)c2C(=O)c2ccccc2Cl)C1` (configuration not stated): half-maximal inhibition (IC50) required 6 µM. The same measure, in the same setting: the value for `CC(=O)N1CCc2c(sc(NC(=O)C(C)(C)C)c2C(O)c2ccccc2Cl)C1` (configuration not stated) was 19 µM; that for `CCN1CCc2c(sc(N(CC)C(=O)C(C)C)c2C(=O)c2ccccc2Cl)C1` was 10 µM.

`CC(=O)Nc1sc2c(c1C(=O)c1ccccc1Cl)CCN(C(C)=O)C2` showed an IC50 of 9.5 µM. The same measure, in the same setting: the result for `CC(=O)N1CCc2c(sc(NC(=O)CCc3ccccc3)c2C(=O)c2ccccc2Cl)C1` reads over 100 µM; that for `O=C(c1ccccc1Cl)c1c(NC(=O)C2CC2)sc2c1CCN(C(=O)C1CC1)C2`, 0.9 µM; that for `CCC(=O)Nc1sc2c(c1C(=O)c1ccccc1Cl)CCN(C(C)=O)C2`, 15 µM. Still for that read-out and setting: the result for `CC(=O)N1CCc2c(sc(NC(=O)C(C)C)c2C(=O)c2ccccc2C)C1` reads 3.9 µM; that for `CC(=O)N1CCc2c(sc(NC(=O)c3cccnc3)c2C(=O)c2cccc(Cl)c2)C1`, 36 µM. `CCN1CCc2c(sc(NC(=O)C(C)C)c2C(O)c2ccccc2Cl)C1` (configuration not stated) yielded an IC50 of 100 µM. Take `CC(=O)N1CCc2c(sc(NC(=O)c3ccc(F)cc3)c2C(=O)c2ccccc2Cl)C1`: 100 µM corresponded to half-maximal inhibition (IC50).

For `O=C(Nc1sc2c(c1C(=O)c1ccccc1Cl)CCN(C(=O)C1CC1)C2)c1ccccc1`, the IC50 was over 100 µM. For the molecule `CCOC(=O)c1c(NC(=O)C(C)C)sc2c1CCN(C(C)=O)C2`, half-maximal inhibition (IC50) was put at 22 µM.

`CCN(CC)C(=O)Nc1sc2c(c1C(=O)c1ccccc1Cl)CCN(C(C)=O)C2`: 0.51 µM corresponded to half-maximal inhibition (IC50). Turning to `CC(=O)N1CCc2c(C(=O)c3ccccc3Cl)csc2C1`, the IC50 amounted to 38 µM. On the same count and under the same terms, the value for `CC(=O)N1CCc2c(sc(NC(=O)/C=C/c3ccccc3)c2C(=O)c2ccccc2Cl)C1` was over 100 µM.

On to `CC(=O)N1CCc2c(sc(NC(=O)C(C)C)c2C(C)O)C1` (configuration not stated), for which the midpoint of inhibition, the IC50, lay at 38 µM.

As for `COc1cccc(OC)c1C(=O)c1c(NC(C)=O)sc2c1CCN(C(C)=O)C2`, half-maximal inhibition (IC50) required 88 µM.

In the case of `CN1CCc2c(sc(NC(=O)C3CC3)c2C(=O)c2ccccc2Cl)C1`, the IC50 came to 1.3 µM. This IC50 lies about 68-fold lower than the previous one. `O=C(c1ccccc1Cl)c1c(NC(=O)C2CC2)sc2c1CCN(Cc1ccccc1)C2` registered an IC50 of 6.5 µM.

Turning to `CC(=O)c1c(NC(=O)C2CC2)sc2c1CCN(C(C)=O)C2`, the half-inhibitory concentration (IC50) is 28 µM. With `CC(=O)N1CCc2c(sc(NC(=O)C(C)Cl)c2C(=O)c2ccccc2Cl)C1` (configuration not stated), the IC50 was 12 µM. Against the preceding molecule, the IC50 is about 2.3-fold lower. On the same count and under the same terms, the result for `CC(=O)N1CCc2c(sc(NC(=O)C3CCC3)c2C(=O)c2ccccc2Cl)C1` reads 2.9 µM; that for `CC(=O)N1CCc2c(sc(N(C)C(=O)C3CC3)c2C(=O)c2ccccc2Cl)C1`, 74 µM; that for `CC(C)C(=O)Nc1sc2c(c1C(=O)c1ccccc1Cl)CCNC2`, 4 µM. The same measure, in the same setting: the value for `O=C(Nc1sc2c(c1C(=O)c1ccccc1Cl)CCN(C(=O)C1CC1)C2)c1cccnc1` was 3.9 µM; that for `CC(=O)c1c(NC(=O)C(C)C)sc2c1CCN(C(C)=O)C2` was 35 µM.

In turn, `O=C(Nc1sc2c(c1C(=O)c1ccccc1Cl)CCN(Cc1ccccc1)C2)c1cccnc1` came in with a concentration for half-maximal inhibition (IC50) of 7.1 µM. Same read-out and setting: the result for `CC(=O)N1CCc2c(sc(NC(=O)CCl)c2C(=O)c2ccccc2Cl)C1` reads over 100 µM; that for `CC(=O)N1CCc2c(sc(NC(=O)C(C)C)c2C(=O)c2cccc(Cl)c2)C1`, 7.6 µM. The molecule `CCN(CC)C(=O)Nc1sc2c(c1C(=O)c1c(OC)cccc1OC)CCN(C(C)=O)C2` showed a half-inhibitory concentration (IC50) of 3.8 µM. Against the preceding molecule, the IC50 is about 2-fold lower.

With `CC(=O)N1CCc2c(sc(NC(=O)C3CC3)c2C(=O)c2ccccc2C)C1`, the IC50 was 2.9 µM. On the same count and under the same terms, the value for `CC(C)CN(CC(C)C)c1sc2c(c1C(=O)c1ccccc1Cl)CCN(C(=O)C1CC1)C2` was over 100 µM.

The molecule `O=C(c1ccccc1Cl)c1c(N(CC2CCCCC2)CC2CCCCC2)sc2c1CCN(C(=O)C1CC1)C2` showed a half-inhibitory concentration (IC50) of over 100 µM. The molecule `CC(=O)N1CCc2c(sc(NC(=O)C(C)N)c2C(=O)c2ccccc2Cl)C1` (configuration not stated) came in with an IC50 of 8 µM. Same read-out and setting: the result for `CCCCCCC(=O)Nc1sc2c(c1C(=O)c1ccccc1Cl)CCN(C(C)=O)C2` reads over 100 µM.

`CC(=O)N1CCc2c(sc(N(C)C(=O)C(C)C)c2C(=O)c2ccccc2Cl)C1` came in with an IC50 of 33 µM. On to `CC(=O)N1CCc2c(sc(NC(=O)c3cccnc3)c2C(=O)c2ccccc2)C1`, for which the IC50 amounted to 14 µM. Against the preceding molecule, the IC50 is about 2.4-fold lower. On to `CC(=O)N1CCc2c(sc(NC(=O)C3CC3)c2C(=O)c2ccccc2)C1`, for which the 50% inhibitory concentration (IC50) came to 3 µM. Same read-out and setting: the result for `O=C(Nc1sc2c(c1C(=O)c1ccccc1Cl)CCN(Cc1ccccc1)C2)c1ccccc1` reads over 100 µM; that for `CC(=O)N1CCc2c(sc(NC(=O)c3ccncc3)c2C(=O)c2ccccc2Cl)C1`, 21 µM; that for `CC(=O)N1CCc2c(sc(NC(=O)c3ccccc3)c2C(=O)c2ccccc2Cl)C1`, 46 µM.

`CCN1CCc2c(sc(NC(=O)C(C)C)c2C(=O)c2ccc3c(c2)OCO3)C1` registered an IC50 of 78 µM. This IC50 is about 1.7-fold higher than that of the molecule before. `CC(=O)N1CCc2c(sc(N(CC3CCCCC3)CC3CCCCC3)c2C(=O)c2ccccc2Cl)C1` displayed a half-maximal inhibitory concentration (IC50) of 100 µM. Regarding `CCN1CCc2c(sc(NC(=O)C(C)C)c2C(=O)c2ccccc2Cl)C1`, half-maximal inhibition (IC50) was put at 0.92 µM. For the molecule `CCNC(=O)Nc1sc2c(c1C(=O)c1ccccc1Cl)CCN(C(C)=O)C2`, the IC50 turned out to be 10 µM.

Molecule `C[C@@H]1C[C@H]2[C@@H]3CCC4=CC(=O)C=C[C@]4(C)[C@@]3(F)[C@@H](O)C[C@]2(C)[C@@]1(O)C(=O)CO` [DEXAMETHASONE] gave an IC50 of 0.02 µM. Molecule `CC(=O)CCCCn1c(=O)c2c(ncn2C)n(C)c1=O` [PENTOXIFYLLINE] had an IC50 of 40 µM.

For another experiment, the system named is Rattus norvegicus. The experiment is described as follows: Compound was evaluated in vivo for the inhibition of LPS-stimulated serum TNF-alpha production in rat after oral administration at a dose 50 mg/kg. Type of experiment: functional. The method in brief: as §1
Regarding `CC(=O)N1CCc2c(sc(NC(=O)C(C)C)c2C(=O)c2ccccc2Cl)C1`, the inhibition in vivo at 50 mg/kg came out at 2.4%.

Turning to `CC(=O)N1CCc2c(sc(NC(=O)C(C)C)c2C(=O)c2ccccc2)C1`, the inhibition in vivo at 50 mg/kg turned out to be 35%.

In turn, `CCOC(=O)c1c(NC(=O)C2CC2)sc2c1CCN(C(C)=O)C2` came in with an inhibition in vivo at 50 mg/kg of 64.2%. The same measure, in the same setting: the value for `CC(=O)N1CCc2c(sc(NC(=O)C3CC3)c2C(=O)c2ccccc2Cl)C1` was 35%. Still for that read-out and setting: the value for `CC(=O)N1CCc2c(sc(NC(=O)C(C)C)c2C(=O)c2ccccc2C)C1` was 3.9%; that for `CCOC(=O)c1c(NC(=O)C(C)C)sc2c1CCN(C(C)=O)C2` was 49.1%. The same measure, in the same setting: the value for `CC(=O)c1c(NC(=O)C2CC2)sc2c1CCN(C(C)=O)C2` was 31.3%; that for `CC(=O)c1c(NC(=O)C(C)C)sc2c1CCN(C(C)=O)C2` was 22.7%; that for `CC(=O)N1CCc2c(sc(NC(=O)C3CC3)c2C(=O)c2ccccc2C)C1` was 58.6%. On to `CC(=O)N1CCc2c(sc(NC(=O)C3CC3)c2C(=O)c2ccccc2)C1`, for which the inhibition in vivo at 50 mg/kg stood at 34.1%.

In a further experiment the test system is Rattus norvegicus. The experiment is described as follows: Compound was evaluated in vivo for the inhibition of LPS-stimulated serum TNF-alpha production in rat after oral administration of the compound. Type of experiment: functional. The method in brief:
as §1
As a reminder, the ED50 is the midpoint of the dose-response relation. High values mean a need for a large dose, low ones an effect at a small dose. For the molecule `C[C@@H]1C[C@H]2[C@@H]3CCC4=CC(=O)C=C[C@]4(C)[C@@]3(F)[C@@H](O)C[C@]2(C)[C@@]1(O)C(=O)CO` [DEXAMETHASONE], the 50% effect level (ED50) was put at a dose of 0.12 mg/kg.
